Experimental data published in ChEMBL document CHEMBL5303300, “EUbOPEN Chemogenomics Library - Multiplex” (2023).
“And” between values parts separate entries of the source, which are not always exact repeats. Identical values can stand only once.

How the values were obtained:
[1] = system: Fibroblast; assay: Multiplex assay against human fibroblast; type: toxicity, cell-based; details: number of replicates 2
Outline: (§1)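 Phenotypes for tubulin, mitochondrial mass and membrane permeability are expressed as per cents of healthy-nucleus cells. Cells were stained live at seeding with Hoechst33342, BioTracker Green Microtubule Cytoskeleton Dye, MitoTracker Red and Annexin V Alexa Fluor 680, then imaged after compound addition on a CQ1 microscope at 37°C and 5% CO2. Machine-learning gating in CellPathfinder separated Hoechst high-intensity objects from normal cells, divided normal cells by nuclear state (healthy, pyknosed, fragmented) and divided pyknosed cells into mitotic or apoptotic.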

[2] = system: U2OS; assay: Multiplex assay against U2OS; type: toxicity, cell-based; details: human, number of replicates 2; outline: as §1
[3] = 12 h, 1 µM, compound concentration 1 uM
[4] = 12 h, 10 µM, compound concentration 10 uM
[5] = 24 h, 1 µM, compound concentration 1 uM
[6] = 24 h, 10 µM, compound concentration 10 uM
[7] = 48 h, 1 µM, compound concentration 1 uM
[8] = 48 h, 10 µM, compound concentration 10 uM

## COc1cc2nc(-c3cc(F)ccc3O)nc(N[C@@H]3CNC[C@H]3C(C)(C)O)c2cc1OC.Cl.Cl
[1]; [3]
  Population Apoptotic (%): 35% and 34%
  Population Healthy Nuclei (%): 60% and 58%
  Population Hoechst High Intensity Objects (%): 0%
  Population Membrane Permeable-Phenotype (%): 11% and 9%
  Population Mitochondria Different-Phenotype (%): 0% and 2%
  Population Mitotic Cells (%): 65%
  Population Normal (%): 100%
  Population Pyknosed Nuclei (%): 33% and 24%
  Population Tubulin-Different-Phenotype (%): 48% and 46%
  Total Cell Count: 178 and 189
[1]; [4]
  Population Apoptotic (%): 72% and 73%
  Population Healthy Nuclei (%): 8% and 16%
  Population Hoechst High Intensity Objects (%): 0%
  Population Mitochondria Different-Phenotype (%): 26% and 25%
  Population Mitotic Cells (%): 27% and 26%
  Population Normal (%): 99% and 100%
  Population Pyknosed Nuclei (%): 85% and 67%
  Population Tubulin-Different-Phenotype (%): 86% and 67%
  Total Cell Count: 170 and 187
[1]; [5]
  Population Apoptotic (%): 44% and 53%
  Population Fragmented Nuclei (%): 15% and 17%
  Population Healthy Nuclei (%): 63% and 65%
  Population Hoechst High Intensity Objects (%): 0%
  Population Membrane Permeable-Phenotype (%): 4% and 1%
  Population Mitochondria Different-Phenotype (%): 0% and 3%
  Population Mitotic Cells (%): 55% and 46%
  Population Normal (%): 99% and 100%
  Population Pyknosed Nuclei (%): 21% and 17%
  Population Tubulin-Different-Phenotype (%): 26% and 37%
  Total Cell Count: 211 and 188
[1]; [6]
  Population Apoptotic (%): 87% and 93%
  Population Healthy Nuclei (%): 1% and 2%
  Population Hoechst High Intensity Objects (%): 0%
  Population Membrane Permeable-Phenotype (%): 50% and 25%
  Population Mitochondria Different-Phenotype (%): 0% and 25%
  Population Mitotic Cells (%): 12% and 6%
  Population Normal (%): 100%
  Population Pyknosed Nuclei (%): 92% and 80%
  Population Tubulin-Different-Phenotype (%): 50%
  Total Cell Count: 168
[1]; [7]
  Population Apoptotic (%): 59% and 75%
  Population Fragmented Nuclei (%): 13% and 17%
  Population Healthy Nuclei (%): 75% and 70%
  Population Hoechst High Intensity Objects (%): 0%
  Population Membrane Permeable-Phenotype (%): 4% and 1%
  Population Mitochondria Different-Phenotype (%): 1% and 0%
  Population Mitotic Cells (%): 40% and 25%
  Population Normal (%): 100%
  Population Pyknosed Nuclei (%): 10% and 12%
  Population Tubulin-Different-Phenotype (%): 27% and 11%
  Total Cell Count: 201 and 191
[1]; [8]
  Population Apoptotic (%): 94% and 92%
  Population Fragmented Nuclei (%): 18% and 9%
  Population Healthy Nuclei (%): 3% and 4%
  Population Hoechst High Intensity Objects (%): 0%
  Population Membrane Permeable-Phenotype (%): 33% and 42%
  Population Mitochondria Different-Phenotype (%): 0%
  Population Mitotic Cells (%): 5% and 7%
  Population Normal (%): 100% and 99%
  Population Pyknosed Nuclei (%): 77% and 85%
  Population Tubulin-Different-Phenotype (%): 33% and 85%
  Total Cell Count: 171 and 162
[2]; [3]
  Population Apoptotic (%): 100% and 76%
  Population Healthy Nuclei (%): 57% and 82%
  Population Hoechst High Intensity Objects (%): 0%
  Population Membrane Permeable-Phenotype (%): 21% and 13%
  Population Mitochondria Different-Phenotype (%): 18% and 27%
  Population Mitotic Cells (%): 0% and 23%
  Population Normal (%): 100% and 99%
  Population Pyknosed Nuclei (%): 17% and 10%
  Population Tubulin-Different-Phenotype (%): 46% and 30%
[2]; [4]
  Population Apoptotic (%): 96% and 91%
  Population Fragmented Nuclei (%): 14% and 11%
  Population Healthy Nuclei (%): 5% and 3%
  Population Hoechst High Intensity Objects (%): 0%
  Population Membrane Permeable-Phenotype (%): 100%
  Population Mitochondria Different-Phenotype (%): 50% and 66%
  Population Mitotic Cells (%): 3% and 8%
  Population Normal (%): 100%
  Population Pyknosed Nuclei (%): 79% and 85%
  Population Tubulin-Different-Phenotype (%): 100%
[2]; [5]
  Population Apoptotic (%): 83% and 85%
  Population Fragmented Nuclei (%): 23% and 9%
  Population Healthy Nuclei (%): 65% and 74%
  Population Hoechst High Intensity Objects (%): 0%
  Population Membrane Permeable-Phenotype (%): 26% and 12%
  Population Mitochondria Different-Phenotype (%): 23% and 34%
  Population Mitotic Cells (%): 16% and 14%
  Population Normal (%): 100%
  Population Pyknosed Nuclei (%): 11% and 16%
  Population Tubulin-Different-Phenotype (%): 47% and 34%
[2]; [6]
  Population Apoptotic (%): 91% and 90%
